Assay [1] addresses α-glucosidase (Saccharomyces cerevisiae, EC 3.2.1.20) (Saccharomyces cerevisiae, UniProt P53341). As to the kind of experiment: Assay of α-glucosidase inhibitory activity. It counts as biochemical. Conditions: for inhibitory effect on α-glucosidase (in words): 1-deoxynojirimycin as control.
The target of assay [2] is T1, α-glucosidase (Saccharomyces cerevisiae, UniProt P53341). Conditions: reported in the literature; cited from earlier work.
The target in assay [3] is T1, α-glucosidase. As to the kind of experiment: Inhibitory kinetic analysis. It counts as biochemical.
Assay [4] addresses T1, α-glucosidase. As to the kind of experiment: Fluorescence quenching and UV-Vis absorption spectra of α-glucosidase. Conditions: Stern–Volmer analysis and UV-Vis absorption spectra at 298 K. In kind it is binding. In outline: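 Tryptophan fluorescence was excited at 280 nm and emission recorded at 300–500 nm. Test compound (0–8.0 × 10−5 mol L−1) was added to α-glucosidase (1 U mL−1) and incubated 30 s at 298 K before reading. Data were fitted to the Stern–Volmer equation F0/F = 1 + Kqτ0[Q], with τ0 = 6.2 ns. The same method was run at 273, 298 and 310 K for thermodynamic parameters. UV-Vis spectra (200–600 nm) were taken of enzyme (1.0 × 10−5 mol L−1) with compound at 0–9.0 × 10−5 mol L−1.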

As a reminder, the IC50 is the concentration that gives 50% inhibition. A word on the Ki: it is the dissociation constant of the complex between target and ligand, obtained from inhibition or displacement. Higher therefore signals weaker binding.

Entries after “also recorded” stand apart in the source; their conditions may differ. Read-outs that look alike come from different tables or passages of the source.

T1 sequence (P53341 whole entry): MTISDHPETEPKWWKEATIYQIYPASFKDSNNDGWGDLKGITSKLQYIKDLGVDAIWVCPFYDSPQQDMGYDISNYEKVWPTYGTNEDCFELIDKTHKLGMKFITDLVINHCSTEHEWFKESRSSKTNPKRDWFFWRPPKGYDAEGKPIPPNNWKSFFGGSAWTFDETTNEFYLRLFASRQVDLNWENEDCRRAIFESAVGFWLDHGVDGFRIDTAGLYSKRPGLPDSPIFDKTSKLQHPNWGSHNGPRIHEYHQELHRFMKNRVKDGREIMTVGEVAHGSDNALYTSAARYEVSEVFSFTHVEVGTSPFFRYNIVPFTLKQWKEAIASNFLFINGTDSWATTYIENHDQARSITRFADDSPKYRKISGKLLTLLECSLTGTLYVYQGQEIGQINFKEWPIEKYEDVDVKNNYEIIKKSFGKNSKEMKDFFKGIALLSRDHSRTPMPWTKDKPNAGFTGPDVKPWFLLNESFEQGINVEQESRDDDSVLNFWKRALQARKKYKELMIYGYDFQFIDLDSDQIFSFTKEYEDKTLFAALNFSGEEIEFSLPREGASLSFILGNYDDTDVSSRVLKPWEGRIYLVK
α-glucosidase (Saccharomyces cerevisiae, EC 3.2.1.20), sequence (P53341 whole entry): as above

In turn, `O=c1cc(-c2ccccc2)oc2cc(OCCCCCN3C[C@H](O)[C@@H](O)[C@H](O)[C@H]3CO)cc(O)c12` [compound 4, 5-Hydroxy-2-phenyl-7-((5-((2R,3R,4R,5S)-3,4,5-trihydroxy-2-(hydroxymeth-yl)-piperidin-1-yl)pentyl)oxy)-4H-chromen-4-one] had an IC50 in assay [1] above 100000 nM.
Take `OC[C@H]1NC[C@H](O)[C@@H](O)[C@@H]1O` [1-Deoxynojirimycin]: the “reversibility of α-glucosidase inhibition” value on α-glucosidase [2] is recorded as “reversibly inhibit”.
In the case of `O=c1cc(-c2ccccc2)oc2cc(OCCCCCCCCN3C[C@H](O)[C@@H](O)[C@H](O)[C@H]3CO)cc(O)c12` [compound 5, 5-Hydroxy-2-phenyl-7-((8-((2R,3R,4R,5S)-3,4,5-trihydroxy-2-(hydroxymeth-yl)-piperidin-1-yl)octyl)oxy)-4H-chromen-4-one], in assay [1], the IC50 came to 5560 ± 240 nM and the “inhibitory effect on α-glucosidase (in words)” value is “superior inhibition effects compared to 1-deoxynojirimycin”.
For the molecule `O=c1cc(-c2ccccc2)oc2cc(OCCCCCCCCCCCN3C[C@H](O)[C@@H](O)[C@H](O)[C@H]3CO)cc(O)c12` [compound 6, 5-Hydroxy-2-phenyl-7-((11-((2R,3R,4R,5S)-3,4,5-trihydroxy-2-(hydroxymethyl)-piperidin-1-yl)undecyl)oxy)-4H-chromen-4-one], in assay [1], half-maximal inhibition (IC50) was put at 510 ± 20 nM and the “inhibitory effect on α-glucosidase (in words)” value is listed as “superior inhibition effects compared to 1-deoxynojirimycin”. For the same molecule, the “α-glucosidase inhibitory activity, fold higher than 1-deoxynojirimycin” value in assay [1] (ratio of IC50 values) is “up to 16 fold”. The molecule also had an inhibition constant (Ki) on α-glucosidase [3] of 210 nM. In addition, the “reversibility of α-glucosidase inhibition” value on α-glucosidase [3] (0.0, 0.5, 1.0 μM of compound, varying enzyme concentration) is on record as “reversible”. Besides, the inhibition type entry against α-glucosidase [3] (Lineweaver–Burk plot) is “mixed competitive; also recorded: mixed-type inhibitor; also recorded: mixed competition type”. Also, the fluorescence quenching mechanism result on α-glucosidase [4] is “static fluorescence quenching”.

(Values after paper PMC9044198 (RSC Advances, 2021).)
